Rows were chosen to be rich in hits. Some 4% of all compounds tested hit in one or more screens of this group.
Cl transport mod – modulates chloride dependent transport by human KCC2. Q9H2X9. KCC2 cells, thallium flux FluoZin-2 fluorescence. B-score of Tl+ flux slope (higher = more flux/activation; lower = inhibition) at 10 µM. 2.2% of 190,000 active;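 active = thallium flux slope and its plate-corrected score both differing from the plate sample mean at a set confidence after two filtering rounds, in either direction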;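 note: slope of fluorescence scaled to starting intensity during 10 to 20 s after thallium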
Target sequence (Q9H2X9 whole entry, looked up): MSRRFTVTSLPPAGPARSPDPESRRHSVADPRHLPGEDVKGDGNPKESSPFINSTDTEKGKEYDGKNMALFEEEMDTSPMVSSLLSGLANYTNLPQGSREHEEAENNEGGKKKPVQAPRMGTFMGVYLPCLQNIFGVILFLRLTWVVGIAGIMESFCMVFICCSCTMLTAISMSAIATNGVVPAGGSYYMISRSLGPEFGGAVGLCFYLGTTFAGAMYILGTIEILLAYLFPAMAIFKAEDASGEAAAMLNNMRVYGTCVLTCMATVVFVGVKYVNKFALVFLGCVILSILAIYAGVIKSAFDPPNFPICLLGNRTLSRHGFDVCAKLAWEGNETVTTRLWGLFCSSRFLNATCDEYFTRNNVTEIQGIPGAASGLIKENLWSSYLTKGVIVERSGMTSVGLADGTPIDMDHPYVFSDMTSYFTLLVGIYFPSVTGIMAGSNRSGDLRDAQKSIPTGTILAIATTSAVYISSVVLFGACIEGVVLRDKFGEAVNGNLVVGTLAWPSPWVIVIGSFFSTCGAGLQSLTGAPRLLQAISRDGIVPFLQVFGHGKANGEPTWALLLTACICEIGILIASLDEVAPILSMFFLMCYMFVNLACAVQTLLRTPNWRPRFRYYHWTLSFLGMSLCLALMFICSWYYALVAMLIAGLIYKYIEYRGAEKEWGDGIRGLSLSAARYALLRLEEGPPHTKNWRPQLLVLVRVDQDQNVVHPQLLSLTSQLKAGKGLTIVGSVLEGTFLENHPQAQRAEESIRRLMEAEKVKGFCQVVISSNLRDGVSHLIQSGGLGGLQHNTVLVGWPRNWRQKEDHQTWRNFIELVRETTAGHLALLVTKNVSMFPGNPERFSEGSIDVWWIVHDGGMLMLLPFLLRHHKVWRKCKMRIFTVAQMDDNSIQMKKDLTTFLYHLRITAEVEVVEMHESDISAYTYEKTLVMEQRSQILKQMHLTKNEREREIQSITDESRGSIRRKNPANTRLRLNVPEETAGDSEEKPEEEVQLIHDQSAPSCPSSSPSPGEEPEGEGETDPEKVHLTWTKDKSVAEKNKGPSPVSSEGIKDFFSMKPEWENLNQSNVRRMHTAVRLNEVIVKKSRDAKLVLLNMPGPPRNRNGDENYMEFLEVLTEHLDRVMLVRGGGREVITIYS
bCat nuc transl – modulators of beta-catenin nuclear translocation | HeLa beta-catenin nuclear translocation, immunofluorescence imaging | nuclear translocation activity, % at 5 µM | 0.3% of 190,000 active | AID 1665;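 active = nuclear translocation activity above 50% at 5 µM, with a well cell count of 50 or more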;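 note: per-cell ratio of nuclear to cytoplasmic median beta-catenin stain intensity; plate controls were DMSO negative control for no effect and GSK-3 inhibitor IX positive control for full effect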
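Test system: human HeLa cells, endogenous beta-catenin. Times: 24 h compound exposure, 37°C. Measured by: beta-catenin immunofluorescence imaging with DAPI.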
Pf gametocyte – P. falciparum stage V gametocyte viability inhibition; AID 743093; P. falciparum stage V gametocytes, ATP luminescence, 24 h; inhibition, % at 10.9 µM; 0.065% of 150,000 active;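 active = inhibition above the mean plus 3 SD of compounds within the control limits, set per campaign, cut at about 38% in these data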;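 note: 0% = DMSO wells and 100% = medium only without gametocytes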
WT yeast gro inh – growth inhibition of WT yeast, mitochondrial fusion screen; mitochondrial fusion phenotypic screen, WT strain; inhibition, % at 10 µM; 2.1% of 190,000 active; AID 1362; in the data active = inhibition above about 58%; tested in S. cerevisiae
MT stabilize HCS – microtubule stabilizers in HeLa cells; HeLa tubulin immunostaining HCS, 24 h; share of cells brighter than vehicle mean+2SD; % tubulin-high responders, % at 10 µM; 0.83% of 200,000 active; AID 2205;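 active = plate Z-score above 3 for both tubulin-high and condensed-nucleus cell shares, with cell loss under 80%, at 10 µM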;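 note: anti alpha tubulin signal scored within the nucleus-defined area of each cell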
Starred values were filed as active, the others as inactive; x = no result given.

SMILES | Cl transport mod | bCat nuc transl | Pf gametocyte | WT yeast gro inh | MT stabilize HCS
COCCN(C(=O)Cc1cccs1)C(C(=O)NCc1ccc(OC)cc1)c1ccccc1 (stereo unspecified) | x | 0.3 | x | 98.9* | 1.8
COCCNC(=O)c1cccc(Nc2nc(-c3ccccc3)c3cc(Cl)ccc3n2)c1 | -0.46 | 5.2 | 8.3 | 60.6* | 1.9
COc1ccc(C(=O)N2CCn3c2nc2ccccc23)cc1 | x | -0.5 | 16.8 | 13.7 | 2.2
Cc1cccc(N=C2NC(=O)C(CO)(CO)S2)c1 | x | x | -30.9 | x | x
CN(C)c1ccc(/C=N/OC(=O)Nc2ccccc2Cl)cc1 | 0.294 | 0.4 | -3.3 | 4.0 | 31.0*
COc1cc(/C=N/OCC(=O)Nc2ccc(OC(F)F)cc2)ccc1OCc1ccccc1 | -0.132 | 3.7 | 14.4 | 31.1 | 17.2*
CN(C)CCCN1C(=O)c2oc3ccccc3c(=O)c2C1c1cccs1 (stereo unspecified) | 7.34* | -0.2 | x | 12.7 | 2.2
CC1=C(C#N)C(c2ccccc2)C2=C(N1)c1ccccc1C2=O (stereo unspecified) | -2.46 | -4.2 | 16.0 | -11.7 | 23.6*
O=C1/C(=C/c2cccnc2)CC/C1=C\c1cccnc1 | -0.174 | 0.2 | 12.8 | 2.6 | 2.8
CC(C)NC(=O)c1cc(-c2ccc(Br)cc2)on1 | x | 1.7 | 8.9 | 21.3 | 4.1
O=C(Nc1c(C(=O)Nc2ccccc2)cnn1-c1ccccc1)c1ccco1 | x | -7.2 | 3.1 | -3.6 | 1.4
COc1ccccc1-c1c(C)nn2c(N3CCN(Cc4ccccc4)CC3)cc(C)nc12 | -0.772 | x | x | 85.2* | 2.5
COc1cc(/C=N/N(c2ccccc2)c2ccccc2)ccc1O | x | x | -3.8 | x | x
COc1ccc(CNC(=O)CCCC(=O)Nc2cccc(Br)c2)cc1 | x | x | 12.5 | x | x
O=C(N/N=C/c1c[nH]c2ccc(Br)cc12)c1ccc2c(c1)OCO2 | 0.374 | 73.0* | x | -7.3 | 43.9*
CCCCCCCC(O)CC(CC1CCCCC1)C(=O)NN (stereo unspecified) | -0.028 | 4.0 | -12.7 | 14.6 | 3.3
CC(C)OC(=O)CSc1nnc(-c2ccc(Cl)cc2Cl)o1 | x | -4.0 | x | -0.4 | 3.3
CCC1=[N+](C)c2cccc3cccc(c23)N1C | 0.254 | -1.1 | 15.0 | 59.1* | 4.2
NC(=O)c1ccc2c(c1)OCCO2 | -3.19* | x | x | -1.0 | 2.2
COc1ccc(C(=O)NNS(=O)(=O)c2ccccc2)cc1OC | x | x | -1.4 | x | x
COc1cc2c(cc1NC(=O)C(C)NCc1ccccc1)oc1ccccc12 (stereo unspecified) | 0.397 | 0.6 | 8.8 | 67.5* | 4.7
C/C(=N\NC(=S)Nc1ccccc1C)C1Cc2ccccc2C(=O)O1 (stereo unspecified) | 2.63 | -2.1 | -3.8 | x | x
O=C(NCc1ccco1)c1ccccc1NS(=O)(=O)c1ccc(Cl)s1 | x | -2.4 | x | 43.7 | 1.5
Cc1ccsc1/C=N/n1c(COc2ccccc2)n[nH]c1=S | 3.48 | -2.5 | x | -12.8 | 2.0
O=C(c1cc(C2CC2)nc2ccccc12)N1N=C(C(F)F)CC1(O)C(F)F (stereo unspecified) | -0.0248 | -1.8 | -23.4 | -3.8 | 3.1
SMILES | Cl transport mod | bCat nuc transl | Pf gametocyte | WT yeast gro inh | MT stabilize HCS
CC(Oc1ccc(Cl)cc1Cl)c1nc(-c2ccc(NC(=O)c3ccco3)cc2)no1 (stereo unspecified) | x | x | 32.5 | 84.5* | 2.9
Cc1cnc(C(=O)Nc2ccc(N3CCN(C(=O)OC(C)(C)C)CC3)cc2)cn1 | 0.696 | 68.4* | x | 38.3 | 39.2*
CC(=O)c1ccc(NC(=S)Nc2ccc(Br)c(Cl)c2)cc1 | 0.0796 | -3.0 | x | 76.7* | 1.8
Cc1ccccc1OCc1nc(-c2ccc(NC(=O)c3ccco3)cc2)no1 | x | -1.5 | 5.5 | 35.5 | 2.3
Cc1cccc(CN2C(=O)CCSc3ccc(Cl)cc32)c1 | x | 0.5 | -37.0 | -4.8 | 1.9
N#Cc1c(NC(NC(=O)c2ccco2)C(=O)c2ccccc2)sc2c1CCCC2 (stereo unspecified) | -0.47 | 0.1 | x | 61.6* | 1.6
O=C(N=C1SCC(=O)N1c1ccccc1Cl)c1ccccc1 | -2.02 | -0.5 | 27.0 | 77.5* | 3.1
C(=N\Nc1nc2ccccc2[nH]1)/C1CCCCC1 | -0.338 | -3.0 | 5.7 | -1.7 | 2.8
O=C1N/C(=N\N=C\c2cccs2)SC1Cc1cccc(Cl)c1Cl (stereo unspecified) | 0.942 | 60.0* | -8.5 | 52.4 | 13.0
O=C(CSc1nnnn1-c1ccc(F)cc1F)Nc1ccccc1F | x | x | -6.5 | x | x
O=C(COC(=O)C1(c2ccc(Cl)cc2)CCCC1)Nc1ncc(C(F)(F)F)cc1Cl | -0.744 | -0.6 | 9.2 | 68.5* | 5.5
CN(C)CCN1C(=O)c2oc3ccccc3c(=O)c2C1c1ccccc1 (stereo unspecified) | x | -2.9 | x | x | x
Nc1[nH]n2c(=O)c3c(nc2c1N=Nc1ccc(Cl)cc1)CCCC3 | x | 4.1 | -5.2 | 0.9 | 21.2*
